Variants at the floor of the assay were thinned out.
B1: tRNA (parent)
chain: GUUCCGUUGGCGUAAUGGUAACGCGUCUCCCUCCUAAGGAGAAGACUGCGGGUUCGAGUCCCGUACGGAACG

Variants of: B1
Test: yeast fitness relative to wild type (ratio to wild type); higher = fitter; tRNA-Arg(CCU), competitive growth, 37 C, YPD
Summary of the method: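 Gene amplicons from the start population and from each of six end populations were read by 100-nucleotide paired-end sequencing. Those end populations came from pooled Saccharomyces cerevisiae strains carrying tRNA-Arg(CCU) gene variants at the native locus, competed in YPD at 37°C for 24 hours. Fitness relative to wild type was worked out from changes in genotype frequencies. Genotypes needed ≥ 100 starting reads, and estimates < 0.5 were set to 0.5.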
For GUUCCGUUGGCGUGAUGGUAACGCGGCUCCCUCCUAUGGAGAAGUCUGCGAGUUCGAGUCCCGUCCGGAACG, the yeast fitness was no more than 0.5.
Variant GUUCCGUUGGCGUGAUGGUAACGCGUCUCCCUCCAAAGGAGAAGACUGCGGGUUCAAGUCCCGUAUGGAACG has a yeast fitness of no more than 0.5.
In the case of GUUCCGUUGGCGUGAUGGUAACGCGUCUCCCUCCUAAGGAGAAGACUACGGGUUCGAGUCCAGUACGGAACG, the yeast fitness is reported as 0.65.
GUUCCGUUGGCGUGAUGCUAACGCGUCUCGCUCCUAAGGAGAAGACUGCGGCUUCGAGUCACGUACGGAACG showed a yeast fitness of no more than 0.5.
In the case of GUUCCGUUGGCGUGAUGGUAACGCGUCUCCCUCCUAAGGAGAAGACUGCGGGUUCGAGUCCUGUACGGAACG, the yeast fitness is reported as 0.937.
GUUCCGUUGGCGUUCUGGUAACGCGUCUCCGUCCUAAGGAGAUGACUGCGGGUUCGAGUCCCGUACGGAACG showed a yeast fitness of 0.627.
GUUCCGUUGGCGUGAUGGAAACGCGUUUCCCUCUUAAGGAGAAGACUGCGGGUUCGAGUCCCGUAUGGAACG gave a yeast fitness of no more than 0.5.
Work on GUUCCGUUGGCGUUAUGGUACCGCGUCUCCCUCCUAAGGAGAAGACUGCGGGUUCGAGUCCCGUACGGAACG yielded a yeast fitness of 0.705.
GUUCCGUUGGCGUUAUGGUAUCGCGUCUCCCUCCUAAGGAGAAGACUGCGGGUUCGAGUCCCGUACGGAACG showed a yeast fitness of 0.547.
Variant GUUCCGUUGGCGUGAUGGUAACGCGUCUCCCUCCUAAGGAGAAGACUGCGGAUUCGAGUCCCGUACGGAACG has a yeast fitness of 0.631.
With GUUCCGUUGGCGUUAUGGUAACGCGUCUCCCUCCUAAGGGGAAGUCUGCGGGUUCAAGUCCCGUACGGAACG the yeast fitness was no more than 0.5.
Variant GUUCCGUUGGCGUGAUGAUAACGCGUCUCCCUCCUAAGGAGAAGACUGCGGGUUUGAGUCCCGUACGGAACG has a yeast fitness of no more than 0.5.
In the case of GUUCCGUUGGCGUUAUGGUAUCGCGUCUCCCUCCUAAGGAGAAGACUGCGGGUUCGAGUCCCGUACCGAACG, the yeast fitness is reported as 0.596.
For GUUCCGUUGGCGUGAUGGUAACGCGUCUCCCUCCUAAAGAGAAGACUGCGGGUUCGAGUCCCGUACGGAACG, the yeast fitness was 0.799.
GUUCCGUUGGCGUGAUGGUAACGCGUCUCCCUCCUAAGGAGAAGACUGCGGGUUCUAGUCCCGUUCGCAACG gave a yeast fitness of no more than 0.5.
With GUUCCGUUGGCGUUAUGGUAACGCGUCUCCCUCCUAAGGAGUAGACUGUGGGUUCGAGUCUCGUAUGGAACG the yeast fitness was no more than 0.5.
With GUUCCGUUGGCGUGAUGGUAACGCGUCUCCCUCCUAAGGAGAAGACUGCGGGUUCGAGUCCCGCACGGAACG the yeast fitness was 0.924.
GUUCCGUUGGCGUUAUGGUAACGCGUCUCCCUCCUACGGAGAAGAUUGCGGGUUCGAGUCGCGUACGGAACG gave a yeast fitness of no more than 0.5.
Work on GUUCCGUUGGCGUGAUGGUAACGCGUCUCCCUCCGAAGGAGAAGACUGCGGGUUAGAGUCCCAUACGGAACG yielded a yeast fitness of no more than 0.5.
GUUCCGUUGGCGUGAUGGUAACGCGUCUCCCACCUAAGGAGAAGACUGCGGGUUCGAGUCCCGUACGGAACG gave a yeast fitness of 0.554.
Variant GUUCCGUUGGCGUGAUGGUAACGCGUCUCCCUCCUAAGGAGAAGACUCCGGGUUCGAGUCCCGUACGGAACG has a yeast fitness of 0.701.
Variant GUUCCGUUGGCGUUAUGGUAACGCGUCUCCCUCCUAAGGAGAAGACUGCGGGUUCGCGACCCGUACGGAACG has a yeast fitness of 0.703.
For GUUCCGUUGGCGUUAUGGUAGCGCGUCUGCCUCCUAAGGAGAAGACUGCGGGUUCGAGACCCGUACGGAACG, the yeast fitness was no more than 0.5.
For GUUCCGUUGGCGUUGUGGUAACGCGUCUCCCUCGUAAGGAGAAGACUGCGGGUUCGAGUCUCGUACGGACCG, the yeast fitness was no more than 0.5.
Work on GUUCCGUUGGCGUUGUGGUAACGCGUCUCCCUCGUAAGGAGAAGACUGCGGGUUCGAGUCCCGUACGGAACG yielded a yeast fitness of no more than 0.5.
In the case of GUUCCGUUGGCGUGAUGGUAACGCGCCUCCCUCCUAGGGAGAAGACUGCGGGUUCGAGUCUCGUACGAAACG, the yeast fitness is reported as no more than 0.5.
GUUCCGUUGGCGUUUUGGUAACGCGUCUCCCUCCUAAGGAGAAGACUGUGGGUUCCAGUCCCGUACGGAACG showed a yeast fitness of no more than 0.5.
Variant GUUCCGUUGGCGUUAUGGUCACGCGUCUCCCUCCUACGGAGAAGACUGGGGGUUCGAGUCCCGUACGGAACG has a yeast fitness of no more than 0.5.
GUUCCGUUGGCGUGAUGGUAACGCGUCUCCCUCCUAAGGAGAAGACUGCGGGUUUGAGUCCCGUGCGGAACG showed a yeast fitness of 0.513.
For GUUCCGUUGGCGUUGUGGUAACGCGUCUCCCUCCUAAGGAGAAGACUGCGGGUUGGAGUCGCGUACGGAACG, the yeast fitness was 0.637.
In the case of GUUCCGUUGGCGUUAUGGUAACGCGUCUCCCUCCUAAGGAGAGGACUGCGGGUUCGAGUCCCGUACGGAACG, the yeast fitness is reported as 0.537.
For GUUCCGUUGGCGUGAUGGCAACGCGUCUCCCUCCUAAGGAGAAGACUGCGGGUUCGAGUCCCGUACGAAACG, the yeast fitness was 0.559.
For GUUCCGUUGGCGUUAUGGUACUGCGUCUCCCUGCUAAGGAGAAGGGUGCGGCUUCGAGUCCCGUACGGAACG, the yeast fitness was no more than 0.5.
For GUUCCGUUGGCGUGAUGGUAACCCGUCUCCCUCCUAAGGAGAAGACUGCGGGUUCGAGUCCCGUACGGAUCG, the yeast fitness was 0.564.
Variant GUUCCGUUGGCGUGAUGGCAACGCGUCUCCCUCCUAAGGAGAAGACUGCGGGUUCGAGUGCCGUACGGAACG has a yeast fitness of no more than 0.5.
With GUUCCGUUGGCGUUAUGGUAACGCGUCUCCCUCCUAAGGAGAAGCCUGCGGGUUCAAGUCCCGUACGGAACG the yeast fitness was 0.581.
In the case of GUUCCGUUGGCGUGAUGCUAACGCGUCUCCCUCCUAAGGAGAAGACUGCGGGUUCGAGUACCGUAUGGAACG, the yeast fitness is reported as no more than 0.5.
In the case of GUUCCGUUGGCGUGAUGGUAACGCAUCUCCCUCCUGAGGAGUAGACUGCGGGUUCGAGUCCCGUACGCAACG, the yeast fitness is reported as 0.576.
In the case of GUUCCGUUGGCGUGAUGGUAACGCGUCUCCCUCCUAAGGAGAAGACUGCUGGUUCGAGUCCCGUACCGAACG, the yeast fitness is reported as no more than 0.5.
Variant GUUCCGUUGGCGUUAUGGUAACGCGUCUCCCUCCUAAGGAGAAGACUGCGGGUUCGAGUCCCGUACGGAACG has a yeast fitness of 0.667.
Variant GUUCCGUUGGCGUGAUGGUAACUCGUCUCCCUCCUAAGGAGAAGACUGCGGGUUCGAAUCCCGUACGGAACG has a yeast fitness of no more than 0.5.
GUUCCGUUGGCGUGAUGGAGACGCGUCUCCCUCCUAAGGUGAAGACUGCGGGUUCGAGUCCCGUACGGAACG gave a yeast fitness of no more than 0.5.
Variant GUUCCGUUGGCGUUAUGGUAACGCGUCUCCCUCCUAGGGAGAACCCUGCAGGUUGGAGUCCCGUACGGAACG has a yeast fitness of 0.594.
GUUCCGUUGGCGUUAUGGUAACGCGUCUCCCUCCUAAGGAGACGACUGCGGGUACGAGUCCCGUACGGAACG gave a yeast fitness of no more than 0.5.
Work on GUUCCGUUGGCGUGAUGGUAACGCGUCUCCCUCCUAAGGAGAAGACUGCGGGUUCGACUCCCGUAAGGAACG yielded a yeast fitness of no more than 0.5.
In the case of GUUCCGUUGGCGUUAUGGUAACGCGUCUCCCUCCUAAGGAGUAGACUGCGGGUUCGAGUCCCGUACGGAACG, the yeast fitness is reported as 0.652.
GUUCCGUUGGCGUUAUGGUAACGCGUCUCCCUCCUAAGGAGGAGACUGCGGGUUCGAGUCCCGUACGGAACG gave a yeast fitness of 0.529.
For GUUCCGUUGGCGUUAUGGUAACGCGUCUCCCUCCUCAGGAGAAGACUGCGGGCUCGAGUCCCGUACGGCACG, the yeast fitness was no more than 0.5.
GUUCCGUUGGCGUGAUGGUAACGCGAGUCCCUCCUAAGGAGAAGACUGCGGGUUCGAGUCCCGUACGGAACG showed a yeast fitness of no more than 0.5.
With GUUCCGUUGGCGUGAUGGUAACGCGUCUCCCUCCUAAGGAGAAGACUGCGGGUUCGAAUCCCGUACGGAACG the yeast fitness was 0.836.
Work on GUUCCGUUGGCGUGAUGGUAACGCGGCUCCCUCCUAAGGAGACGACUGCGGGUUCGAGUCCCGUACGAAACG yielded a yeast fitness of no more than 0.5.
With GUUCCGUUGGCGUGAUGGUAACACGUCUCCCUCCUAAGGAGAAGACUGCGGGUUCGAGUCCCGGACGGUACG the yeast fitness was no more than 0.5.
With GUUCCGUUGGCGUGAUGGUAACGCGUCCCCCUCCUAAGGAGAAGACUGCGGGUUCGAGUCCCGUACAGAACG the yeast fitness was 0.534.
For GUUCCGUUGGCGUGAUGGUAACGCGUCUCCCUCCUAAGGAGAAGACUGGGGGUUCCAGUCCCGUACGGAACG, the yeast fitness was no more than 0.5.
Variant GUUCCGUUGGCGUUCUGGUAACGCGUCUCCCUCCUAAGGGGAAGACCGCGGGUUCCAGUCCCGUACCGAACG has a yeast fitness of no more than 0.5.
Work on GUUCCGUUGGCGUGAUGGUAACGCGUCUCCCUCCUAAGGACAAGAAUGCGGGUUCGAGUCCCGUACGGAACG yielded a yeast fitness of 0.791.
For GUUCCGUUGGCGUGAUGGUAACGCGUCUCCCUCCUAAGGAGAAGACUGCGGGUUCGAGUCCCGUACAGAACG, the yeast fitness was 0.821.
GUUCCGUUGGCGUUAUGGUAACGCGUCUCCCUCCUAAGGUGAAGACUGCGGGUACGAGUCCCGUACGGAGCG showed a yeast fitness of 0.568.
With GUUCCGUUGGCGUGAUGGUAACGCGUCUCCCUCCUAAGGAGAAGACUGCGGGUUAGUCUCCCGUACGGUACG the yeast fitness was no more than 0.5.
GUUCCGUUGGCGUGAUGGAAACGCGUGACCCUCAUGAGGAGAGGACUGCGGGUUCGAGUCCCGUACGGAACG gave a yeast fitness of 0.608.
With GUUCCGUUGGCGUUAUGGUAACGCGUCUCCCUCCUAAGGAGAAGCCUGUGGGUUCGAGUCCCGUCCGGAACG the yeast fitness was no more than 0.5.
Variant GUUCCGUUGGCGUUAUGGUAACGCGUCUCCCUCCUAAGGAGAAGCCCGCGGGUUUGAGUCCCGUCCGGCACG has a yeast fitness of no more than 0.5.
GUUCCGUUGGCGUGAUGAUAAGGCGUCUCCCUCCUAAGGAGAAGACUGAGGGUUCGAGUCCCGUACGGAACG showed a yeast fitness of no more than 0.5.
GUUCCGUUGGCGUUAUGGUAACGCGUCUCCCUCCUAAGGUGAAGACUGCGGGUAUGAGUCCCGCACGGAACG showed a yeast fitness of no more than 0.5.
With GUUCCGUUGGCGUGAUGGUAACGCGGCUCCCUCCUAAGGAGAAGACUGCGGGUUCGAGUCCCGUACGGAACG the yeast fitness was 0.81.
Work on GUUCCGUUGGCGUGAUGGUAACGCGUCUCCCUCCUAAGGAGAAGACUGCGGGUUCGAGUCGCGUACGGAACG yielded a yeast fitness of 0.721.
In the case of GUUCCGUUGGCGUGAUGGUAACGCGUCUCCCUCCUAAGGAAAAGACUGCGGGUUCGAGUCCCGUACGGAGCG, the yeast fitness is reported as 0.638.
GUUCCGUUGGCGUGAUGGUAACGCGUCUCCCCCCUAAGGAGAAGACUGCGGGUUUGAGUCCCGUACGGAACG showed a yeast fitness of no more than 0.5.
GUUCCGUUGGCGUGAUGGUAACGCAUCUCACUCCUAAGGAGAAGACUGCGGGUUCGAGUCCCGUACGGAACG showed a yeast fitness of 0.563.
GUUCCGUUGGCGUGAUGGUAACGCGUCUCCCUCCUAAGAAGAAGACUGCGGGUUCGAGUCCCGUACGGAACG gave a yeast fitness of 0.751.
Variant GUUCCGUUGGCGUGAGGCUAACGCGUCUCCCUCCUAAGGAGAAGACUGCGGGUUCGAGACCCGUUCGGAACG has a yeast fitness of no more than 0.5.
GUUCCGUUGGCGUGAUGGUAACGCGUCUCCCUCCUAAGGAGAAGACUGCGGGUUGGCGUCCCGUACGGAACG showed a yeast fitness of 0.598.
With GUUCCGUUGGCGUGAUGGUAACGCGUCUCCCGCCUAAGGAGAAGGCUGCGGGUUCGAGUCCCGUACGGUACG the yeast fitness was no more than 0.5.
For GUUCCGUUGGCGUUAUGGUAACGCGUCUCCCUCCUAUGGAGAAGACAGCGGGUUCGAGUCCCGUACGGAACG, the yeast fitness was 0.632.
Variant GUUCCGUUGGCGUUAUGGUAACGCGUCUCCCUCCUAUGGAGAAGACCGCGGGUUCGAGUCCCGUACGGAACG has a yeast fitness of no more than 0.5.
